Results: ChEMBL document CHEMBL1136376, “Identification of 2-aminobenzimidazole dimers as antibacterial agents” (2003)
Values after ≈ are worked out from the molar mass of the structure shown.

Experiments:
Assay type in all cases: functional
Staphylococcus aureus = assay: Antibacterial activity against Staphylococcus aureus
Procedure, shortened: (§1)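 Broth microdilution MIC run in duplicate. Overnight culture grown in appropriate medium was added to compound in 0.5% DMSO in water, giving about 10²–10³ CFU/well. Growth relative to a compound-free well was read as A595 after 20–24 h at 37 °C. MIC was reported as a range: complete inhibition at the upper concentration, viable cells at the lower. Strains: E. faecalis ATCC 29212, E. coli ATCC 25922, S. aureus ATCC 13709.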

Escherichia coli = assay: Antibacterial activity against Escherichia coli; procedure, shortened: as §1
Enterococcus faecalis = assay: Antibacterial activity against Enterococcus faecalis; procedure, shortened: as §1
Streptococcus pyogenes = assay: Antibacterial activity against Streptococcus pyogenes

SMILES | MIC (Staphylococcus aureus) [µM] | MIC (Escherichia coli) [µM] | MIC (Enterococcus faecalis) [µM] | MIC (Streptococcus pyogenes) [µM]
COC(=O)c1ccc2c(c1)nc(N)n2CCCN(C)CCCn1c(N)nc2cc(C(=O)OC)ccc21 | > 100 | > 100 | – | –
CN(CCCn1c(N)nc2cc(C#N)ccc21)CCCn1c(N)nc2cc(C#N)ccc21 | > 100 | > 100 | – | –
Nc1nc2cc(Cl)c(Cl)cc2n1CCCOCCCn1c(N)nc2cc(Cl)c(Cl)cc21 | > 100 | > 100 | – | –
COc1ccc2nc(N)n(CCCN(C)CCCn3c(N)nc4ccc(OC)cc43)c2c1 | > 100 | > 100 | – | –
Nc1nc2cc(Cl)c(Cl)cc2n1CCCCCCCn1c(N)nc2cc(Cl)c(Cl)cc21 | > 100 | > 100 | – | –
CN(CCCn1c(N)nc2cc(Br)ccc21)CCCn1c(N)nc2cc(Br)ccc21 | > 100 | > 100 | – | –
Cc1ccc2nc(N)n(CCCN(C)CCCn3c(N)nc4ccc(C)cc43)c2c1 | > 100 | > 100 | – | –
CN(CCCn1c(N)nc2ccccc21)CCCn1c(N)nc2ccccc21 | 100 (≈ 37.7 µg/mL) | 100 (≈ 37.7 µg/mL) | – | –

Stronger by MIC (Staphylococcus aureus), values ahead:

MIC (Staphylococcus aureus) [µM] | MIC (Escherichia coli) [µM] | MIC (Enterococcus faecalis) [µM] | MIC (Streptococcus pyogenes) [µM] | SMILES
50 (≈ 24.3 µg/mL) | 100 (≈ 48.5 µg/mL) | – | – | CN(CCCn1cnc2cc(Cl)c(Cl)cc21)CCCn1cnc2cc(Cl)c(Cl)cc21
50 (≈ 25.7 µg/mL) | 25 (≈ 12.8 µg/mL) | 25 (≈ 12.8 µg/mL) | 25 (≈ 12.8 µg/mL) | CN(CCCn1c(N)nc2cc(C(F)(F)F)ccc21)CCCn1c(N)nc2cc(C(F)(F)F)ccc21
50 (≈ 22.3 µg/mL) | 50 (≈ 22.3 µg/mL) | 50 (≈ 22.3 µg/mL) | 50 (≈ 22.3 µg/mL) | CN(CCCn1c(N)nc2cc(Cl)ccc21)CCCn1c(N)nc2cc(Cl)ccc21
12 (≈ 5.85 µg/mL) | 6 (≈ 2.92 µg/mL) | – | – | CN(CCn1c(N)nc2cc(Cl)c(Cl)cc21)CCn1c(N)nc2cc(Cl)c(Cl)cc21
12 (≈ 6.18 µg/mL) | 6 (≈ 3.09 µg/mL) | 6 (≈ 3.09 µg/mL) | 6 (≈ 3.09 µg/mL) | CN(CCCn1c(N)nc2cc(Cl)c(Cl)cc21)CCCn1c(N)nc2cc(Cl)c(Cl)cc21
12 (≈ 5.85 µg/mL) | 25 (≈ 12.2 µg/mL) | 1.5 (≈ 0.731 µg/mL) | 6 (≈ 2.92 µg/mL) | CN(CCNc1nc2cc(Cl)c(Cl)cc2[nH]1)CCNc1nc2cc(Cl)c(Cl)cc2[nH]1
6 (≈ 3.09 µg/mL) | 12 (≈ 6.18 µg/mL) | 6 (≈ 3.09 µg/mL) | 6 (≈ 3.09 µg/mL) | CN(CCCNc1nc2cc(Cl)c(Cl)cc2[nH]1)CCCNc1nc2cc(Cl)c(Cl)cc2[nH]1
